Laboratory results as given in ChEMBL document CHEMBL3751743, “Synthesis and anti-cancer screening of novel heterocyclic-(2H)-1,2,3-triazoles as potential anti-cancer agents” (Medchemcomm, 2015).
Active and inactive are the calls of the source. The calls are words filed in the database; no cut-off is given here.

What was measured:
[1] = Cytotoxicity against human HOP62 cells after 48 hrs by SRB assay; format: functional; conditions: HOP-62, 48 h
Method in brief: (§1)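 NCI-60 five-dose screen: compounds in DMSO/H2O tested at 10^-4 to 10^-8 M (10-fold steps) for 48 h. Cell mass read by sulforhodamine B optical density at time zero and after exposure to compound or vehicle. GI50 is the concentration giving 50% reduction in net cell growth relative to day-0 cell numbers.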

[2] = Cytotoxicity against human HCT116 cells after 48 hrs by SRB assay; format: functional; conditions: HCT-116, 48 h
Method in brief: (§2)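 NCI-60 five-dose screen: compounds dissolved in DMSO/H2O, tested at five 10-fold dilutions (10^-4 to 10^-8 M) for 48 h. Growth measured by sulforhodamine B optical density at time zero and after 48 h drug or vehicle exposure. Percentage growth calculated relative to control. GI50 is the molar concentration giving 50% reduction in net cell growth versus day-0 cell numbers.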

[3] = Cytotoxicity against human HCT15 cells after 48 hrs by SRB assay; format: functional; conditions: HCT-15, 48 h; method in brief: as §2
[4] = Cytotoxicity against human OVCAR5 cells after 48 hrs by SRB assay; format: functional; conditions: OVCAR-5, 48 h; method in brief: as §2
[5] = system: EKVX; experiment: Cytotoxicity against human EKVX cells after 48 hrs by SRB assay; format: functional; method in brief: as §1
[6] = system: Malme-3M; experiment: Cytotoxicity against human MALME-3M cells after 48 hrs by SRB assay; format: functional; method in brief: as §1
[7] = Cytotoxicity against human SF295 cells after 48 hrs by SRB assay; format: functional; conditions: SF-295, 48 h; method in brief: as §2
[8] = Cytotoxicity against human SF539 cells after 48 hrs by SRB assay; format: functional; conditions: SF-539, 48 h; method in brief: as §2
[9] = system: MCF7; experiment: Cytotoxicity against human MCF7 cells after 48 hrs by SRB assay; format: functional; conditions: MCF7, 48 h; method in brief: as §2
[10] = Cytotoxicity against human IGROV1 cells after 48 hrs by SRB assay; format: functional; conditions: IGROV-1, 48 h; method in brief: as §1
[11] = Cytotoxicity against human Caki1 cells after 48 hrs by SRB assay; format: functional; conditions: CAKI-1, 48 h; method in brief: as §2
[12] = Cytotoxicity against human UACC62 cells after 48 hrs by SRB assay; format: functional; conditions: UACC-62, 48 h
Method in brief: (§3)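 NCI-60 five-dose screen. Compounds dissolved in DMSO/H2O and tested at five 10-fold dilutions (10^-4 to 10^-8 M) for 48 h. Growth read by sulforhodamine B optical density at time zero and after 48 h of exposure to compound or vehicle. Percent growth calculated against control. GI50 is the molar concentration giving 50% reduction in net cell growth relative to cell number on day 0.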

[13] = Cytotoxicity against human NCI-ADR-RES cells after 48 hrs by SRB assay; format: functional; method in brief: as §2
[14] = system: T47D; experiment: Cytotoxicity against human T47D cells after 48 hrs by SRB assay; format: functional; method in brief: as §3
[15] = Cytotoxicity against human SF268 cells after 48 hrs by SRB assay; format: functional; conditions: SF-268, 48 h; method in brief: as §2
[16] = Cytotoxicity against human MOLT4 cells after 48 hrs by SRB assay; format: functional; conditions: MOLT-4, 48 h; method in brief: as §2
[17] = Cytotoxicity against human LOXIMVI cells after 48 hrs by SRB assay; format: functional; conditions: LOX IMVI; method in brief: as §2
[18] = molecular target: Tubulin (Sus scrofa) (UniProt P02554+P02550); experiment: Inhibition of porcine brain tubulin polymerization at 200 uM by spectrophotometric analysis
Chain of Tubulin (Sus scrofa) (P02550 whole entry, looked up): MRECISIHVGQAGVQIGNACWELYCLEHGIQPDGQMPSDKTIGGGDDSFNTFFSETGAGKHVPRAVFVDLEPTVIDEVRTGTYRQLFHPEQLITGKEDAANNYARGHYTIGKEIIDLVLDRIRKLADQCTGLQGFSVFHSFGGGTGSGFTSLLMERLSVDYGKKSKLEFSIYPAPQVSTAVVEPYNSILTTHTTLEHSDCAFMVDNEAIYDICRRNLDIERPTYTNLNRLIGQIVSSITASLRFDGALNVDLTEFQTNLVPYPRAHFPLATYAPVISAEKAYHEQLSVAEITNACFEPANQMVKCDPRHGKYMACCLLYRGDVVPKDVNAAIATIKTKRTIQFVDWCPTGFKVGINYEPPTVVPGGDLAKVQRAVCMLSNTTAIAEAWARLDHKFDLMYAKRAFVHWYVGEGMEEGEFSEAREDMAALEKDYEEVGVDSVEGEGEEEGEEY
Chain of Tubulin (Sus scrofa) (P02554 whole entry, looked up): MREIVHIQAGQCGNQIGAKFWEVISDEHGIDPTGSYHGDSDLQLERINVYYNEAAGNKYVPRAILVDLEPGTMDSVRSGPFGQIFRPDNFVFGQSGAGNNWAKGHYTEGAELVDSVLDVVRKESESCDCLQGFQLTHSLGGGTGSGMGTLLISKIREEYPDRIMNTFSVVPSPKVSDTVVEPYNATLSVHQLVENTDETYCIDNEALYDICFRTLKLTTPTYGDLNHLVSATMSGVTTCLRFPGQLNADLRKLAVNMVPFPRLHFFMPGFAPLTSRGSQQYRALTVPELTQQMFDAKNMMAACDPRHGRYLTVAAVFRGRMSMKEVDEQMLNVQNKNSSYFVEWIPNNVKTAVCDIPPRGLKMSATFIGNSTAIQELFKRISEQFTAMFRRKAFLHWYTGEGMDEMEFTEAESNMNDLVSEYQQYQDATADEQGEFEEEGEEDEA

[19] = Cytotoxicity against human SKOV3 cells after 48 hrs by SRB assay; format: functional; conditions: SK-OV-3, 48 h; method in brief: as §2
[20] = Cytotoxicity against human SW620 cells after 48 hrs by SRB assay; format: functional; conditions: SW-620, 48 h; method in brief: as §2
[21] = Cytotoxicity against human RXF393 cells after 48 hrs by SRB assay; format: functional; conditions: RXF 393, 48 h; method in brief: as §2
[22] = system: NCI-H522; experiment: Cytotoxicity against human NCI-H522 cells after 48 hrs by SRB assay; format: functional; conditions: NCI-H522, 48 h; method in brief: as §2
[23] = Cytotoxicity against human RPMI8226 cells after 48 hrs by SRB assay; format: functional; conditions: RPMI-8226, 48 h; method in brief: as §2
[24] = Cytotoxicity against human UACC257 cells after 48 hrs by SRB assay; format: functional; conditions: UACC-257, 48 h; method in brief: as §3
[25] = Cytotoxicity against human OVCAR8 cells after 48 hrs by SRB assay; format: functional; conditions: OVCAR-8, 48 h; method in brief: as §2
[26] = Cytotoxicity against human Hs 578T cells after 48 hrs by SRB assay; format: functional; method in brief: as §2
[27] = system: KM12; experiment: Cytotoxicity against human KM12 cells after 48 hrs by SRB assay; format: functional; conditions: KM12, 48 h; method in brief: as §2
[28] = system: SK-MEL-2; experiment: Cytotoxicity against human SK-MEL-2 cells after 48 hrs by SRB assay; format: functional; conditions: SK-MEL-2, 48 h; method in brief: as §2
[29] = system: SK-MEL-28; experiment: Cytotoxicity against human SK-MEL-28 cells after 48 hrs by SRB assay; format: functional; conditions: SK-MEL-28, 48 h; method in brief: as §2
[30] = system: MDA-MB-231; experiment: Cytotoxicity against human MDA-MB-231 cells after 48 hrs by SRB assay; format: functional; conditions: MDA-MB-231, 48 h; method in brief: as §2
[31] = system: ACHN; experiment: Cytotoxicity against human ACHN cells after 48 hrs by SRB assay; format: functional; method in brief: as §2
[32] = system: NCI-H226; experiment: Cytotoxicity against human NCI-H226 cells after 48 hrs by SRB assay; format: functional; conditions: NCI-H226, 48 h; method in brief: as §2
[33] = Cytotoxicity against human HCC2998 cells after 48 hrs by SRB assay; format: functional; conditions: HCC 2998, 48 h; method in brief: as §2
[34] = system: K562; experiment: Cytotoxicity against human K562 cells after 48 hrs by SRB assay; format: functional; conditions: K562, 48 h; method in brief: as §2
[35] = system: CCRF-CEM; experiment: Cytotoxicity against human CCRF-CEM cells after 48 hrs by SRB assay; format: functional; method in brief: as §2
[36] = Cytotoxicity against human PC3 cells after 48 hrs by SRB assay; format: functional; conditions: PC-3, 48 h; method in brief: as §2
[37] = system: NCI-H23; experiment: Cytotoxicity against human NCI-H23 cells after 48 hrs by SRB assay; format: functional; conditions: NCI-H23, 48 h; method in brief: as §2
[38] = Cytotoxicity against human HOP92 cells after 48 hrs by SRB assay; format: functional; conditions: HOP-92, 48 h; method in brief: as §2
[39] = system: MDA-MB-468; experiment: Cytotoxicity against human MDA-MB-468 cells after 48 hrs by SRB assay; format: functional; conditions: MDA-MB-468, 48 h; method in brief: as §2
[40] = Cytotoxicity against human UO31 cells after 48 hrs by SRB assay; format: functional; conditions: UO-31, 48 h; method in brief: as §3
[41] = system: HT-29; experiment: Cytotoxicity against human HT-29 cells after 48 hrs by SRB assay; format: functional; conditions: HT-29, 48 h; method in brief: as §2
[42] = system: U-251; experiment: Cytotoxicity against human U251 cells after 48 hrs by SRB assay; format: functional; conditions: U-251, 48 h; method in brief: as §3
[43] = Cytotoxicity against human BT549 cells after 48 hrs by SRB assay; format: functional; conditions: BT-549, 48 h; method in brief: as §2
[44] = Cytotoxicity against human SNB19 cells after 48 hrs by SRB assay; format: functional; conditions: SNB-19, 48 h; method in brief: as §2
[45] = system: A498; experiment: Cytotoxicity against human A498 cells after 48 hrs by SRB assay; format: functional; conditions: A498, 48 h; method in brief: as §2
[46] = system: MDA-MB-435; experiment: Cytotoxicity against human MDA-MB-435 cells after 48 hrs by SRB assay; format: functional; conditions: MDA-MB-435, 48 h; method in brief: as §2
[47] = Cytotoxicity against human TK10 cells after 48 hrs by SRB assay; format: functional; conditions: TK-10, 48 h; method in brief: as §3
[48] = Cytotoxicity against human HL-60(TB) cells after 48 hrs by SRB assay; format: functional; conditions: HL-60, 48 h; method in brief: as §2
[49] = system: NCI-H460; experiment: Cytotoxicity against human NCI-H460 cells after 48 hrs by SRB assay; format: functional; conditions: NCI-H460, 48 h; method in brief: as §2
[50] = system: A549; experiment: Cytotoxicity against human A549 cells after 48 hrs by SRB assay; format: functional; conditions: A549, 48 h; method in brief: as §2
[51] = Cytotoxicity against human DU145 cells after 48 hrs by SRB assay; format: functional; conditions: DU-145, 48 h; method in brief: as §2
[52] = system: M14; experiment: Cytotoxicity against human M14 cells after 48 hrs by SRB assay; format: functional; conditions: M14, 48 h; method in brief: as §2
[53] = system: 786-0; experiment: Cytotoxicity against human 786-0 cells after 48 hrs by SRB assay; format: functional; conditions: 786-0, 48 h; method in brief: as §2
[54] = system: SK-MEL-5; experiment: Cytotoxicity against human SK-MEL-5 cells after 48 hrs by SRB assay; format: functional; conditions: SK-MEL-5, 48 h; method in brief: as §2
[55] = Cytotoxicity against human OVCAR3 cells after 48 hrs by SRB assay; format: functional; conditions: OVCAR-3, 48 h; method in brief: as §2
[56] = Cytotoxicity against human COLO205 cells after 48 hrs by SRB assay; format: functional; conditions: COLO 205, 48 h; method in brief: as §2

COc1cc(-c2nn(C)nc2-c2cc3ccccc3s2)cc(OC)c1OC
GI50 [1]: 553 nM
GI50 [2]: 73 nM
GI50 [3]: 58 nM
GI50 [4]: 2360 nM
GI50 [5]: 466 nM
GI50 [6]: 16900 nM
GI50 [7]: 36 nM
GI50 [8]: 149 nM
GI50 [9]: 40 nM
GI50 [10]: 707 nM
GI50 [11]: 3770 nM
GI50 [12]: 53 nM
GI50 [13]: 103 nM
GI50 [14]: > 100000 nM
GI50 [15]: 630 nM
GI50 [16]: 333 nM
GI50 [17]: 168 nM
inhibition [18]: inactive
GI50 [19]: 311 nM
GI50 [20]: 63 nM
GI50 [21]: 286 nM
GI50 [22]: 23 nM
GI50 [23]: 362 nM
GI50 [24]: 51600 nM
GI50 [25]: 352 nM
GI50 [26]: 270 nM
GI50 [27]: 54 nM
GI50 [28]: 59 nM
GI50 [29]: 13000 nM
GI50 [30]: 1600 nM
GI50 [31]: 294 nM
GI50 [32]: > 100000 nM
GI50 [33]: 407 nM
GI50 [34]: 42 nM
GI50 [35]: 220 nM
GI50 [36]: 77 nM
GI50 [37]: 392 nM
GI50 [38]: 80 nM
GI50 [39]: 82 nM
GI50 [40]: 744 nM
GI50 [41]: 55 nM
GI50 [42]: 78 nM
GI50 [43]: 422 nM
GI50 [44]: 254 nM
GI50 [45]: 41 nM
GI50 [46]: 25 nM
GI50 [47]: 578 nM
GI50 [48]: 48 nM
GI50 [49]: 69 nM
GI50 [50]: 167 nM
GI50 [51]: 263 nM
GI50 [52]: 76 nM
GI50 [53]: 312 nM
GI50 [54]: 225 nM
GI50 [55]: 354 nM
GI50 [56]: 82 nM
